PfG6PD inh: PfG6PD (Plasmodium falciparum) enzyme inhibition; PfGluPho enzyme, NADPH resazurin-diaphorase fluorescence; inhibition, % at 20 µM; 0.78% of 350,000 active; AID 504690;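 active = inhibition reaching at least a set limit at 20 µM in the primary screen, cut at about 59% in these data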;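 also: 0% = DMSO wells with substrate and 100% = DMSO wells lacking glucose-6-phosphate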
HKDC1 inhibitor: blocks human hexokinase HKDC1 activity. Q2TB90. 0.16% of 340,000 active. recombinant HKDC1, G6PDH/diaphorase resazurin coupled fluorescence. inhibition, % at 20 µM. AID 493160;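 active = inhibition above about 35% when tested at 20 µM, limit read from the data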;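 also: plate controls were DMSO wells with enzyme for no effect and DMSO wells lacking enzyme for full effect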
Target sequence (Q2TB90 whole entry, looked up): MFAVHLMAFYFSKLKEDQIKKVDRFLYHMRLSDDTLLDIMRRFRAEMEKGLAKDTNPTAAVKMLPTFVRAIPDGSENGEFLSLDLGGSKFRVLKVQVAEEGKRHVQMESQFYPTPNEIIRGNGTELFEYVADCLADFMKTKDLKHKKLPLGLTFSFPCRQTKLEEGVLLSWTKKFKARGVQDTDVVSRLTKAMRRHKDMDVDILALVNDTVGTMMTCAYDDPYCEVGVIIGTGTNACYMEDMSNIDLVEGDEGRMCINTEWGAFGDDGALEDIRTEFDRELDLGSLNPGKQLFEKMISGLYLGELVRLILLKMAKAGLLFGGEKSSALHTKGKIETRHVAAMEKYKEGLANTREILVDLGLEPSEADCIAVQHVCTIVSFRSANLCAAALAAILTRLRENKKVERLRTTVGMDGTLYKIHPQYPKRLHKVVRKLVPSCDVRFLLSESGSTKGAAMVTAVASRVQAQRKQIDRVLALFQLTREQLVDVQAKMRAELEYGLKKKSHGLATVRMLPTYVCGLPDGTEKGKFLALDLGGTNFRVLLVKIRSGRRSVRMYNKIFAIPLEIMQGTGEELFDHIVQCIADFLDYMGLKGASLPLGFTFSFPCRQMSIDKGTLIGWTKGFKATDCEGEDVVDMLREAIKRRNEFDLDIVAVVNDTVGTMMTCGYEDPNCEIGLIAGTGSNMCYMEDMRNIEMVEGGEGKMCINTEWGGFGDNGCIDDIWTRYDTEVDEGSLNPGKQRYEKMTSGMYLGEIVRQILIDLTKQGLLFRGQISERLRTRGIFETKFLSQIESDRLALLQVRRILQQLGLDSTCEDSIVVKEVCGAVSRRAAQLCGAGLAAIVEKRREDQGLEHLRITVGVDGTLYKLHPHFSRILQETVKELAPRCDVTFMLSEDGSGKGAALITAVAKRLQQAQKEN
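test system = in-house recombinant HK5 (HKDC1) enzyme | amount = HKDC1 at 5 µg/mL | control set = DMSO-enzyme wells negative, buffer-substituted wells positive | compound = one dose of 20 µM, 1% DMSO | schedule = reaction time 90 min, room temperature, protected from light | technique = resorufin fluorescence at 613 nm | reagent = glucose with 1 mM ATP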
G6PDH CS: inhibits Leuconostoc G6PDH, flagging false hits in G6PDH-based assays; Purified L. mesenteroides G6PDH, diaphorase/resazurin coupled fluorescence, 45 min; 0.12% of 200,000 active; inhibition, % at 5 µM; in the data active = inhibition above about 50%
Diaphorase act: counter-screen for diaphorase-based assays: diaphorase activators and chemical reducers | Diaphorase/resazurin coupled assay, resorufin fluorescence, 16 min; hits give high values; 1 = vehicle wells, 0 = NADH-free wells | 0.005% of 190,000 active | activation factor at 20 µM;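 active = diaphorase activity raised at least twofold by the compound at 20 µM; inactive = activation factor below 2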
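Material: purified diaphorase enzyme from Clostridium kluyveri / Medium: HEPES pH 7.4 buffer with MgCl2 and Tween 20 / Schedule: enzyme reaction of 16 min at room temperature / Measured by: resorufin fluorescence, excitation 544 nm, emission 590 nm / Evaluation: rise in resorufin formation, marking diaphorase activation or chemical reduction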
Diaph inh CS: counter-screen for diaphorase-based assays: diaphorase inhibitors and chemical oxidizers; inhibition, % at 20 µM; diaphorase resazurin-to-resorufin fluorescence, NADH, 16 min; bacterial (C. kluyveri) enzyme, not human; AID 1217; 0.69% of 190,000 active;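 active = primary screen inhibition at 20 µM above a set limit, cut at about 50% in these data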;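 also: plate controls were DMSO with full reaction for no effect and wells lacking NADH for full effect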
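System: Bacterial diaphorase enzyme (C. kluyveri) | Incubation: 16-min room-temperature incubation before reading | Benchmarks: No-NADH positive control and DMSO neutral control | Measured by: Resorufin fluorescence 544/590 nm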
* = called active by the depositor; . = no result shown. Shown are actives, neighbours in structure and some others; about 1.3% of the full set was active somewhere.

SMILES	PfG6PD inh	HKDC1 inhibitor	G6PDH CS	Diaphorase act	Diaph inh CS
COc1ccccc1NC1=C(N2CCCCC2)C(=O)c2ccccc2C1=O	37.1	11.7	32.9	0.7	29.8
O=C(Nc1cccc(N=Cc2cc(Cl)cc(Br)c2O)c1)c1ccco1	13.8	15.1	9.0	0.6	40.1
N#CC1=C2SCN(Cc3ccccc3)CN2C(=O)CC1c1ccc2c(c1)OCO2 (stereo not drawn)	60.7*	17.0	-10.4	0.5	46.1
Cc1noc(C)c1S(=O)(=O)Nc1ccccc1N1CCOCC1	14.9	-7.6	.	.	.
Cc1cc[n+](C2=C([O-])c3ccccc3C(=O)/C2=N\S(=O)(=O)c2cccs2)cc1C	13.4	8.0	54.4*	0.9	13.6
CCn1c(C)nc2cc(C(=O)NNC(=S)NC(=O)c3ccc(OC)cc3)ccc21	-13.1	-8.1	-3.6	0.4	57.1*
Cc1ccc(NC(=S)Nc2cccc3cnccc23)cc1C	53.4	8.6	55.9*	0.6	39.1
O=C(c1ccccc1)c1cc(Cl)ccc1N1C(=O)C=CC1=O	111.5*	-3.6	6.8	0.9	10.7
Cc1ccc2nc(-c3ccc(NC(=S)NC(=O)C(C)C)cc3)sc2c1	-0.8	3.1	4.9	0.9	12.1
COC(=O)c1sccc1S(=O)(=O)Nc1ccc(S(N)(=O)=O)cc1	-8.2	-4.1	.	.	.
Cc1ccc(NNC(N)=S)cc1Cl	28.4	2.4	.	.	.
COc1ccc(C(=O)Oc2c(CN3CCOCC3)cc(Cl)c3cccnc23)cc1	-11.7	2.5	9.6	0.9	14.1
O=S(=O)(/N=C/c1c(O)ccc2ccccc12)c1cccs1	.	.	57.3*	0.7	32.2
O=C(NNC(=O)c1ccncc1)Nc1cc(Cl)ccc1Cl	-13.7	-2.8	.	.	.
O=C1C(Nc2ccccc2)=C(N2CCCCC2)C(=O)c2ccccc21	25.7	13.6	57.2*	0.8	22.9
Cn1nc(C(=O)OCC(=O)NCc2ccc(Cl)cc2Cl)c2ccccc2c1=O	-24.4	.	.	.	.
Cc1cccc(N2CSC3=C(C#N)C(c4ccc(C)o4)CC(=O)N3C2)c1 (stereo not drawn)	.	.	11.5	0.4	63.9*
Cc1ccc(CS(=O)(=O)CC(C)(O)c2ccc(Cl)cc2)cc1 (stereo not drawn)	-18.2	-2.9	.	.	.
COc1cccc(C(=O)NCCSc2ccc(F)cc2)c1	11.2	-4.9	-1.3	0.4	56.3*
O=[N+]([O-])c1cc2c(cc1/C=N/n1c(-c3ccccc3)n[nH]c1=S)OCO2	38.2	6.5	-2.8	0.4	55.0*
COc1ccccc1Cn1c(=S)[nH]c2cc(C(=O)N3CCCC(C)C3)ccc2c1=O (stereo not drawn)	-0.7	.	.	.	.
CCOC(=O)N/N=C\c1ccc(OC/C=C/c2ccccc2)cc1	-6.7	-2.5	.	.	.
COc1ccc(C2=CCCCCC2)cc1OC	19.1	.	.	.	.
CCOC(=O)c1sc(NC(=O)CSc2n[nH]c(-c3ccccc3)n2)c(C#N)c1C	62.0*	-1.6	-30.2	0.7	27.1
COc1ccc(S(=O)(=O)N(C)CC(=O)Nc2ccc(C)cc2)cc1OC	5.1	-7.9	6.4	0.3	65.2*
SMILES	PfG6PD inh	HKDC1 inhibitor	G6PDH CS	Diaphorase act	Diaph inh CS
CCCNC(=O)Cn1c(=O)/c(=C/c2ccc(-c3ccc([N+](=O)[O-])cc3)o2)s/c1=C\C(=O)C(C)(C)C	-10.9	0.0	.	.	.
Nn1c(SCC(=O)NC2CCCc3ccccc32)nnc1-c1ccc(Cl)cc1Cl (stereo not drawn)	.	.	8.5	0.8	24.0
COc1ccc(-n2c(NC(=O)c3ccc(Br)o3)c(C#N)c3nc4ccccc4nc32)cc1	.	.	13.2	0.4	63.0*
CC[n+]1c(C)sc2cc(C)ccc21	38.5	-3.0	7.7	0.5	54.4*
Cc1nc2c(C(=O)NCCc3ccccc3)c[nH]n2c(=O)c1Cl	8.3	3.9	14.0	0.2	79.2*
FC(F)(F)c1ccccc1NC(=S)Nc1cccc2cnccc12	55.4	11.9	20.1	0.5	46.9
COc1ccc(OC)c(NC(=S)N2CCN(C(=O)C3CCCO3)CC2)c1 (stereo not drawn)	1.4	3.8	.	.	.
COc1cccc(NC(=O)CSc2nnc(-c3ccoc3C)n2C)c1	5.8	-2.5	.	.	.
COc1ccc(CC(=O)N2CCN(c3ccccc3F)CC2)cc1OC	1.3	-1.2	.	.	.
O=C(CC(=O)c1cc(Cl)ccc1O)c1ccccc1	-4.3	-3.9	-21.4	0.9	12.1
Cc1cnc(NC(=O)c2ccc3c(c2)OCCO3)s1	15.8	3.0	.	.	.
CN(C(=O)Nc1ccccc1)C1CCS(=O)(=O)C1 (stereo not drawn)	-2.5	-1.3	7.2	0.9	8.3
Nc1[nH]n2c(=O)cc(-c3ccccc3)nc2c1N=Nc1ccccc1	-14.5	-15.4	5.0	0.3	67.3*
Oc1ccc(C2=Nn3c(nnc3-c3ccco3)SC2)cc1O	-26.0	2.4	19.1	0.3	69.9*
O=[N+]([O-])c1ccccc1/C=C/C=N/n1c(-c2ccco2)n[nH]c1=S	9.0	10.0	0.8	0.2	80.9*
COc1ccc2cc(/C=C3\SC(=S)NC3=O)c(N3CCOCC3)nc2c1	-15.2	12.6	3.3	0.4	58.3*
O=C(CCl)Nc1nc(-c2ccco2)c(-c2ccco2)s1	20.2	24.8	15.0	0.3	65.2*
S=C(Nc1ccc2nc(-c3ccccn3)c(-c3ccccn3)nc2c1)N1CCCCC1	57.1	16.3	50.5*	.	.
Oc1ccc(Nc2nc(-c3ccc4ccccc4c3)cs2)cc1	.	.	2.4	0.9	10.0
CC1=C(c2ccccc2)[N+](=O)C2(CCCC2)N1[O-]	-1.6	-1.9	-1.5	0.9	14.7
CCCC[n+]1c(C)sc2ccc(C)cc21	25.8	-0.1	12.8	0.3	66.5*
CC(C)[C@H](NC(=O)[C@@H]1Cc2c([nH]c3ccccc23)C2c3ccccc3C(=O)N21)C(=O)N1CCC[C@@H]1C(=O)O (stereo partly drawn)	-5.9	5.2	.	.	.
O=C(O)c1c2c(nc3ccccc13)/C(=C/c1ccc(O)cc1)CC2	22.6	3.7	0.8	0.3	69.3*
CC1=C(C(=O)OCc2ccccc2)C(c2ccc3c(c2)OCO3)NC(=O)N1CCCC(=O)O (stereo not drawn)	-22.9	-4.3	.	.	.
CCOc1cc(N2CCOCC2)c(OCC)cc1NC(=O)Cc1cccc2ccccc12	89.1*	3.6	1.7	0.9	10.5
Cc1cc(/C=C2/NC(=O)N(Cc3ccccc3F)C2=O)c(C)n1C	27.6	-8.3	-6.2	0.8	20.4
COc1ccc(-n2c(N)c(C(=O)NCc3ccco3)sc2=S)cc1	47.7	-3.3	11.4	0.8	20.3
NC(=O)c1sc2nc3c(c(-c4ccco4)c2c1N)CCCC3	11.1	-0.5	.	.	.
